Source: PubChem BioAssay
A selection: hits, their analogues and other compounds. The true share with any hit is near 3.5%.
RGS4 block = human RGS4 inhibition. B-score at 10 µM. AID 463165. 310,000 compounds, 0.45% hits. P49798. HEK293 M3R/RGS4 inducible, Fluo-4 calcium flux; stronger effect = higher value; triggered by carbachol at its EC20;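 active = B-score, a plate-corrected calcium signal, over three deviations above library mean, with baseline fluorescence within five deviations of library mean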;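 note: RGS4 expression induced by doxycycline in cells with stable M3 receptor; B-score is computed from the integrated fluorescence ratio over baseline after carbachol; higher B-score means a larger calcium signal and so more RGS4 inhibition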
Target sequence (P49798 whole entry, looked up): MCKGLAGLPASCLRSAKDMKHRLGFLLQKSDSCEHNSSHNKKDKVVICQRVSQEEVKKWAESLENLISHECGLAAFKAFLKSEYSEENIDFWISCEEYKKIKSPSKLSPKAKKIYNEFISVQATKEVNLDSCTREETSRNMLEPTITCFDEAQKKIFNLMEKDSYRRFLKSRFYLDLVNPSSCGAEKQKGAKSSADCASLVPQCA
MrgX1 ag = activates human MrgX1 receptor signaling | MrgX1-HEK293 cells, Fluo-4 calcium fluorescence, agonist mode; stronger effect = higher value | B-score at 10 µM | 310,000 compounds, 0.44% hits;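 active = calcium response B-score plate-corrected fluorescence ratio at least 3 library SD, with starting fluorescence B-score inside 5 SD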
Target sequence (Q96LB2 whole entry, looked up): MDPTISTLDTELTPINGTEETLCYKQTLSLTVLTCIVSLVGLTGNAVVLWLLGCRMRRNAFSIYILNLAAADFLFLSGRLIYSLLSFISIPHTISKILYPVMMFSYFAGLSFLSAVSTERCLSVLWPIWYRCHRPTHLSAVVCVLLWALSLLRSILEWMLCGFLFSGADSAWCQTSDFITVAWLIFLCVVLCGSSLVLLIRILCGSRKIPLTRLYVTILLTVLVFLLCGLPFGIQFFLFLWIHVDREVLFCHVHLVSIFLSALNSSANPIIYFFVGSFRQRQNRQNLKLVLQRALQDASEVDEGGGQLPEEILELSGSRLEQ
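Material: MrgX1-expressing HEK293 cells; input: 15,000 cells per well; doses: test compound given as first of three sequential additions; schedule: overnight plating before 1 h dye loading; technique: Fluo-4 NW calcium-flux fluorescence, kinetic read; evaluation: baseline-normalised fluorescence change ratio, B-scored; control set: plate-wise positive and negative controls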
MrgX1 PAM = allosterically activates human MrgX1 receptor signaling; B-score at 10 µM; MrgX1-HEK293, Fluo-4 calcium flux, FDSS; stronger effect = higher value; Q96LB2; 310,000 compounds, 0.63% hits;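 active = plate-corrected calcium response at least 3 library SD above typical, normal starting fluorescence, not activating the receptor alone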;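 note: compound read alongside a low EC10 to EC30 dose of BAM8-22 agonist; peak minus trough fluorescence over baseline measured at the second addition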
RGS4 act = RGS4 potentiation or activation; AID 463111; 310,000 compounds, 0.92% hits; B-score at 10 µM; HEK293 M3R/inducible RGS4, carbachol calcium flux Fluo4; stronger effect = lower value;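 active = B-score of the integrated calcium signal more than 4 SD below the library mean, with starting fluorescence not abnormally high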;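 note: negative B-score means reduced calcium response which marks RGS4 activation or potentiation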
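Assay system: Inducible-RGS4 HEK293 cells carrying M3 receptor | Schedule: Compound preincubation 20 min at room temperature before agonist | Signal: Kinetic calcium fluorescence imaging with Fluo4-AM dye, 2 µM | Read-out basis: B score from integrated fluorescence ratio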
MrgX1 antagonist = blocks BAM8-22 activation of human MrgX1 receptor; AID 588676; Q96LB2; MRGX1-HEK293 calcium flux, Fluo-4, BAM8-22 antagonism; stronger effect = lower value; B-score at 10 µM; 310,000 compounds, 1.3% hits;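 active = calcium-response B-score plate-corrected more than 3 library SD below zero, starting fluorescence within 5 deviations, no agonist response on first addition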;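 note: peak minus trough fluorescence over baseline after final BAM8-22 challenge near maximal dose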
MrgX1 ant reconf = confirmation of human MrgX1 receptor antagonists; 2,300 compounds, 19% hits; remaining BAM8-22 calcium response % of control (stronger effect = lower value), % at 10 µM; shares compounds with MrgX1 antagonist; MrgX1-HEK293, BAM8-22 calcium flux, Fluo-4; stronger effect = lower value; AID 602420;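 active = remaining agonist calcium response no higher than 100% minus 3 SD of agonist-only control wells, with starting fluorescence near control levels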;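 note: agonist BAM8-22 given at a near maximal EC90 to ECmax level; peak minus minimum fluorescence divided by baseline after agonist addition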
HEK293 Ca flux = activity in parental HEK293 cells lacking MrgX1; shares compounds with MrgX1 antagonist; Fluo-4 calcium fluorescence, FDSS; fluorescence ratio F(max-min)/F0 at 10 µM; 4,000 compounds, 2% hits;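 active = duplicate-averaged calcium fluorescence ratio at least three times the standard deviation of buffer wells, a nonspecific response in parental cells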
HEK293 Ca counter = MrgX1 allosteric activator counter-screen hit in parental HEK293 cells | shares compounds with MrgX1 antagonist | AID 624114 | fluorescence ratio F(max-min)/F0 at 10 µM | parental HEK293 calcium flux, Fluo-4 fluorescence ratio; stronger effect = higher value | 4,000 compounds, 0.4% hits;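 active = calcium fluorescence ratio, averaged over duplicates, at least 3 SD of the buffer-well ratio, meaning a nonspecific response in receptor-free cells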;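 note: untransfected parental HEK293 lacking MrgX1 used as counterscreen for MrgX1 allosteric activators; fluorescence change taken during the second addition on a kinetic imager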
HEK293 Ca cntr2 = MrgX1 activator counter-screen hit in parental HEK293 cells; shares compounds with MrgX1 antagonist; Fluo-4 calcium fluorescence (FDSS); stronger effect = higher value; fluorescence ratio F(max-min)/F0 at 10 µM; 4,000 compounds, 8.7% hits; AID 624115;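 active = calcium fluorescence ratio at least three times the spread of buffer wells, meaning a non-specific response in parental cells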
Starred values were filed as active, the others as inactive; i = inactive; · = no result shown.

SMILES | RGS4 block | MrgX1 ag | MrgX1 PAM | RGS4 act | MrgX1 antagonist | MrgX1 ant reconf | HEK293 Ca flux | HEK293 Ca counter | HEK293 Ca cntr2
N#CCCCSc1nnnn1-c1cccc(Cl)c1 | i | i | i | i | -5.85* | i | i | i | i
Cc1cc(NC(=O)C(C)SCC(=O)Nc2ccccc2N2CCCC2)no1 (stereo unspecified) | i | i | i | i | -11.4* | 75.6%* | i | i | i
COc1ccccc1/C=C1\Cc2ccccc2C1=O | i | i | i | i | i | · | · | · | ·
COc1ccc(CN(C)C(=O)CCCNC(=O)c2ccc(Cl)cc2)cc1 | i | i | i | i | i | · | · | · | ·
Oc1c(Br)cc(Br)cc1CNc1nccs1 | i | i | i | i | i | · | · | · | ·
CN1CCN(S(=O)(=O)c2cccc(C(=O)Nc3ccccc3N3CCCC3)c2)CC1 | i | i | i | i | -4.6* | i | i | i | i
Cc1[nH]c(=O)[nH]c(=O)c1S(=O)(=O)Nc1cccc([N+](=O)[O-])c1C | i | i | i | i | i | · | · | · | ·
CCOc1ccc2nc(NCCNC(=O)C3CC3)c(C)cc2c1 | i | i | i | i | i | · | · | · | ·
CCC(C)N(C(=O)CSc1ccc(NC(C)=O)cc1)C1CCS(=O)(=O)C1 (stereo unspecified) | i | i | i | i | i | · | · | · | ·
O=C(NCc1ccccc1)c1cccc(COc2cccc(Cl)c2)c1 | i | i | i | i | -4.56* | i | i | i | i
O=C(COc1ccccc1)Nc1ccccc1N1CCCCC1 | i | i | i | i | i | · | · | · | ·
O=S1(=O)CC(O)C(Nc2ccccc2Cl)C1 (stereo unspecified) | i | i | i | i | -7.92* | i | i | i | i
Cc1ccc(C)c(NS(=O)(=O)c2ccc3[nH]c(=O)oc3c2)c1 | i | i | i | i | -5.26* | i | i | i | i
COc1ccccc1C(=O)OCC(=O)Nc1ccc(OC(F)F)cc1 | i | i | i | i | i | · | · | · | ·
COc1cccc(CN(C(=O)c2ccco2)C2CCS(=O)(=O)C2)c1 (stereo unspecified) | i | i | i | i | -4.76* | i | i | i | i
Cc1cccc(Cn2nc(-n3cccc3)c3c(C)cc(C)nc32)c1 | i | i | i | i | i | · | · | · | ·
CCOc1ccc(NC(=S)NC(=O)C2CCCC2)cc1 | i | i | i | i | -5.38* | i | i | i | i
COc1ccc(N(CC(=O)Nc2ccccc2F)S(=O)(=O)c2ccc(C)c([N+](=O)[O-])c2)cc1 | i | i | i | i | i | · | · | · | ·
CC(=O)c1ccccc1OC(=O)CCN1C(=O)C2C3C=CC(C4CC34)C2C1=O (stereo unspecified) | i | i | i | i | -4.54* | i | i | i | i
CCN(CC)C(=O)Cn1cc(S(=O)(=O)CC(=O)NCCc2ccccc2)c2ccccc21 | i | i | i | i | i | · | · | · | ·
CCN1CCN(C(=O)c2cnn3c(C(F)F)cc(-c4ccc(C)cc4)nc23)CC1 | i | i | i | i | -8.53* | i | i | i | i
Cc1c(C(=O)NCCSCc2cccc(C(F)(F)F)c2)cnn1-c1ccc(F)cc1 | i | i | i | i | i | · | · | · | ·
Cn1cnc2c(NCc3ccco3)ncnc21 | i | i | i | i | i | · | · | · | ·
COCCNC(=O)c1ccc2c(=O)n(CCOC)c(=O)[nH]c2c1 | i | i | i | i | -6.19* | i | i | i | i
O=C(O)C(NC(=O)C1CCCN1C(=O)OCc1ccccc1)c1ccccc1 (stereo unspecified) | i | i | i | i | i | · | · | · | ·
SMILES | RGS4 block | MrgX1 ag | MrgX1 PAM | RGS4 act | MrgX1 antagonist | MrgX1 ant reconf | HEK293 Ca flux | HEK293 Ca counter | HEK293 Ca cntr2
CCCCCOC(=O)Cc1c(O)c2ccccc2[nH]c1=O | i | i | i | i | -7.93* | i | i | i | i
COc1cccc(CNC(=O)Cn2cccc2)c1 | i | i | i | i | -9.8* | 81.4%* | i | i | i
Cc1ccc(Nc2nc(/N=C/NO)n[nH]2)cc1C | i | i | i | i | i | · | · | · | ·
Cc1ccc(CNC(=S)NC2CCC(C(C)(C)C)CC2)cc1 (stereo unspecified) | i | i | i | i | -6.28* | 63.2%* | i | i | i
CCN1CCN(C(=S)Nc2ccc3nc(N4CCN(CC)CC4)cc(C)c3c2)CC1 | i | i | i | i | -4.95* | i | i | i | i
C/C(=N\N=C1\NC(=O)C(CC(=O)NCc2ccccc2)S1)C(C)C (stereo unspecified) | i | i | i | i | i | · | · | · | ·
O=C(CCCOc1ccc(Cl)cc1Cl)N1CCN(c2ccccn2)CC1 | i | i | i | i | -5.17* | i | i | i | i
CCOCc1cnc(C)nc1NCC(=O)c1c(C)[nH]c2ccc(OC)cc12 | i | i | i | i | -8.76* | i | i | i | i
Cc1ccccc1CNS(=O)(=O)c1ccc2c(c1)OCCO2 | i | i | i | i | -4.67* | i | i | i | i
C/C=C(\C)CN1CCC(n2nccc2NC(=O)CCCc2ccccc2)CC1 | i | i | i | i | i | · | · | · | ·
COc1ccc(C)cc1NC(=O)CCN1CC(C)OC(C)C1 (stereo unspecified) | i | i | i | i | -5.12* | i | i | i | i
CC(C)c1ccc(-c2nc(N3CCCC3)nc3n[nH]c(N)c23)cc1 | i | i | i | i | -5.36* | i | i | i | i
